Most compounds without a hit are left out; they make up all but 1.1% or so of the library.
Diaph inh CS: counter-screen for diaphorase-based assays: diaphorase inhibitors and chemical oxidizers. diaphorase resazurin-to-resorufin fluorescence, NADH, 16 min; bacterial (C. kluyveri) enzyme, not human. AID 1217. 0.69% of 190,000 active. inhibition, % at 20 µM;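 active = primary screen inhibition at 20 µM above a set limit, cut at about 50% in these data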;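 also: plate controls were DMSO with full reaction for no effect and wells lacking NADH for full effect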
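Test system: Clostridium kluyveri diaphorase enzyme / Quantity: diaphorase at 0.14 U/mL in enzyme working solution / Incubation: 16-min room-temperature incubation before reading / Benchmarks: NADH-free wells as positive control, DMSO-only neutral wells / Signal: resorufin fluorescence 544/590 nm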
Diaphorase act: counter-screen for diaphorase-based assays: diaphorase activators and chemical reducers; Diaphorase/resazurin coupled assay, resorufin fluorescence, 16 min; stronger effect = higher value; 1 = vehicle wells, 0 = NADH-free wells; activation factor at 20 µM; 0.005% of 190,000 active; AID 1229;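 active = diaphorase activity raised at least twofold by the compound at 20 µM; inactive = activation factor below 2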
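Material: Clostridium kluyveri diaphorase, purified enzyme; Quantity: enzyme 0.07 U/mL final; Medium: HEPES pH 7.4 buffer with MgCl2 and Tween 20; Dosing: single compound dose of 20 µM, 1% DMSO final; Schedule: 16 min reaction at room temperature; Measured by: red resorufin fluorescence at 544/590 nm excitation/emission.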
PMI act: activators of human phosphomannose isomerase; 0.005% of 190,000 active; P34949; purified human PMI, coupled resazurin fluorescence, 20 min; stronger effect = higher value; 1 = vehicle control, 0 substrate-free wells; activation factor at 20 µM; AID 1214;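 active = activation factor of 2 or more at 20 µM, relative to plate controls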
Target sequence (P34949 whole entry, looked up): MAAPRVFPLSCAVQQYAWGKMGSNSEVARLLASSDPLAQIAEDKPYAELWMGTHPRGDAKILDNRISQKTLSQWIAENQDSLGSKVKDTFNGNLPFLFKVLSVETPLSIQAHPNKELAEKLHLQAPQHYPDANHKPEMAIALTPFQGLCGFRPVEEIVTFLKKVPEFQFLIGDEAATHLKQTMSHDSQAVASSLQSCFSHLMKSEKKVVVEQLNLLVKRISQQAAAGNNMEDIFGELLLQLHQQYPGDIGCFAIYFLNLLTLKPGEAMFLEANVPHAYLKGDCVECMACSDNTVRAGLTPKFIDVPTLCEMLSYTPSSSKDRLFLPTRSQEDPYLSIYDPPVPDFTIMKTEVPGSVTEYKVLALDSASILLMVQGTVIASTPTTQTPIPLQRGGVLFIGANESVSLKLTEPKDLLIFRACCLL
DTT redox prof: compounds producing H2O2 with reducing agent – biochemical, NIH compound library profiling, artefact control for MLSCN library redox annotation, primary screen; activation, % at 10 µM; DTT-dependent redox cycling H2O2, phenol red/HRP absorbance; 100% = 100 µM peroxide control, 0% = buffer; 0.03% of 200,000 active;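 active = activation of at least 50% relative to the plate's high and low controls in the primary single-dose screen; inactive = activation below 50%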;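 also: compound incubated with DTT at 0.8 mM final as the reducing agent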
G6PDH counter: inhibits Leuconostoc G6PDH, flagging false hits in G6PDH-based assays | 0.12% of 200,000 active | inhibition, % at 5 µM | Purified L. mesenteroides G6PDH, diaphorase/resazurin coupled fluorescence, 45 min; in the data active = inhibition above about 50%
PMI act hi M6P: increases human PMI activity with near-saturating mannose 6-phosphate; activation factor at 20 µM; 0.34% of 190,000 active; coupled PMI enzyme assay, resazurin fluorescence, 20 min; stronger effect = higher value; 1 = untreated enzyme, 0 = substrate-free blank; AID 1216;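 active = activation factor of 2 or more at 20 µM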
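Material: human phosphomannose isomerase with PGI, G6PDH, diaphorase coupling enzymes / Reagent: Man-6-P substrate 1.0 mM / Dosing: single compound dose of 20 µM, 1% DMSO final / Incubation: enzyme reaction with compound 20 min at room temperature / Signal: resorufin fluorescence (Ex 544/Em 590 nm) from resazurin via diaphorase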
* marks the source's active call; other numbers are inactive results; . = no result shown.

SMILES	Diaph inh CS	Diaphorase act	PMI act	DTT redox prof	G6PDH counter	PMI act hi M6P
COc1ccc(/C=N/NC(=O)c2nn(-c3ccc(Cl)cc3)c(=O)c3c(N)scc23)cc1	50*	0.5	0.5	7	12	0.6
COc1cc(/C=N/NC(=O)c2ccc(CSc3nc4ccccc4[nH]3)cc2)ccc1O	8	0.9	1	-3	0	1
COc1ccccc1NC(=S)Nc1cccc2cnccc12	65*	0.4	0.3	0	-6	0.4
S=c1[nH]c(-c2ccccc2)cs1	19	0.8	1.6	1	-1	2.1*
Cc1ccc2c(ccc(=S)n2C)c1	10	0.9	1.9	-2	0	2.7*
COc1cc(/C(C)=N/Nc2ccc(C(=O)O)cc2)cc(OC)c1OC	11	0.9	1.6	0	3	2.1*
Nc1nc2n(n1)C(=O)CC(c1ccccc1[N+](=O)[O-])N2 (configuration not stated)	7	0.9	1	0	-5	0.9
NC(=S)Nn1c(-c2ccccc2)nc2ccccc2c1=O	7	0.9	1.1	0	4	1
Cc1cc(C(=O)Nn2cnc3ccccc3c2=O)ccc1[N+](=O)[O-]	-12	1.1	1.1	1	-6	1
CCCCN(CC)C(=S)Nc1ccc2nc(N3CCN(C)CC3)cc(C)c2c1	-16	1.2	0.9	-3	-4	0.7
S=c1nccc(-c2cccs2)[nH]1	54*	0.5	1	0	-4	1
Nc1nnc(CCS(=O)(=O)c2ccc(Br)cc2)s1	-4	1	1	-2	4	1
CC(=O)c1cccc(NC(=O)Cn2nc(-c3ccc(Cl)cc3)ccc2=O)c1	2	1	0.9	-1	8	0.9
C[C@@H]1O[C@@H](Oc2c(-c3cc(O)c(O)c(O)c3)oc3cc(O)cc(O)c3c2=O)[C@H](O)[C@H](O)[C@H]1O	71*	0.3	0.3	1	34	0.5
CC(=O)c1ccc(NC(=O)c2ccc(C)c(Br)c2)cc1	94*	0.1	1	0	8	1
O=C(NC1CCCCC1)Oc1cccc2ccccc12	28	0.7	0.7	0	52*	0.4
COc1ccc(/C=N/NC(=O)c2nn(-c3ccc(C)c(C)c3)c(=O)c3ccccc23)cc1	22	0.8	0.9	2	-40	0.8
COc1ccc(OC)c(C2CC(=O)N3CN(c4cccc(Cl)c4C)CSC3=C2C#N)c1 (configuration not stated)	52*	0.5	0.5	-1	7	0.9
O=C(CCc1nnc(-c2ccsc2)o1)N1CCc2c(Cl)cccc2C1	13	0.9	0.9	-1	6	0.9
O=C(O)c1ccc(/C=N/NC(=S)NCCN2CCOCC2)cc1	-13	1.1	1.1	1	3	1.1
Cc1cc(Cl)ccc1C(=O)C1CCCN(C(=O)c2snnc2C)C1 (configuration not stated)	8	0.9	1	-1	13	1
Oc1ccc(CNc2ccc(F)cc2)c2cccnc12	77*	0.2	0.6	0	26	0.3
COc1cc(/C=C/C(=O)Nc2ccc(N3CCCCC3)c(S(=O)(=O)Nc3ccccc3Cl)c2)cc(OC)c1OC	10	0.9	0.8	0	2	1
CCc1ccccc1N1CSC2=C(C#N)C(c3cc(OC)c(OC)cc3OC)CC(=O)N2C1 (configuration not stated)	50*	0.5	0.5	3	43	0.9
CNc1oc(Cc2ccccc2)nc1S(=O)(=O)c1ccc(Cl)cc1	54*	0.5	1.1	2	3	0.7
SMILES	Diaph inh CS	Diaphorase act	PMI act	DTT redox prof	G6PDH counter	PMI act hi M6P
CC(C)CC(C(=O)Nc1oc(-c2ccco2)c(-c2ccco2)c1C#N)N1C(=O)c2ccccc2C1=O (configuration not stated)	56*	0.4	.	0	22	.
Cc1nn(-c2ccccc2)c(N2CCCC2)c1/C=N/NC(=O)c1ccccc1O	12	0.9	1	0	0	1
Cc1cc(-c2nc3c4c5c(sc4[nH]c(=O)n3n2)CCC5)c(C)o1	57*	0.4	1.2	3	-5	1.3
Fc1ccc(Nc2nc3ccccc3s2)cc1	14	0.9	0.9	0	1	0.9
COc1ccc(C(=O)COC(=O)c2cc(S(=O)(=O)NCc3ccccc3)ccc2O)cc1	17	0.8	1	-2	-4	0.9
COc1ccc2c(c1)-c1nc(N)sc1CC2	60*	0.4	0.3	0	43	0.2
C/C(=N\Nc1ccc(C(=O)O)cc1)c1ccc(-n2ccnc2)cc1	22	0.8	1.6	0	4	2*
Oc1ccc(/C=N/Nc2cc(N3CCCC3)nc(N3CCCC3)n2)cc1	24	0.8	0.7	-8	52*	0.4
Clc1cccc(N/N=C/c2ccncc2)c1	10	0.9	1.1	0	-13	1.2
Cc1cc(C)c2cc(C#N)c(NCCNC(=S)NCCCN3CCOCC3)nc2c1	0	1	1	-1	0	1.1
Oc1cccc(/C=N/NC(=S)NCCN2CCOCC2)c1O	66*	0.3	0.3	-1	60*	0.5
O=C(CN1CCN(Cc2ccccc2)CC1)N1CCCCCC1	5	1	0.4	0	6	1.2
CCOC(=O)C1(CC2CCCCO2)CCN(C(=O)Nc2ccccc2CC)CC1 (configuration not stated)	-7	1.1	1	-2	10	1
CCS(=O)(=O)c1ccc2c(c1)N(S(C)(=O)=O)CC(C(=O)NN)O2 (configuration not stated)	4	1	1.1	-1	10	1.1
O=CNn1cnc2c(oc3nc(-c4ccccc4)cc(-c4ccco4)c32)c1=O	18	0.8	1.2	0	-5	1
CCCOC(=O)C(=O)NNc1ccccc1	1	1	1.9	-2	-1	2.9*
CN(C)c1ccc(/C=N/NC(=O)c2ccccc2Cl)cc1	14	0.9	1	3	-2	1
Cc1ccc(NC(=O)CSc2nc3ccccc3c(=O)n2CCCN2CCCCC2)cc1Cl	-10	1.1	0.9	0	2	1
Cc1ccc(-c2[nH]c3ccccc3c2SCCNC(=O)c2ccc(S(=O)(=O)N3CCOCC3)cc2)cc1	19	0.8	0.9	1	16	0.9
CCOC(=O)c1c(C)oc2c1c(C=NCCC(=O)O)c(O)c1ccccc12	71*	0.3	0.2	0	52*	0.2

Bioassay records from PubChem.
